≈ marks a conversion by molar mass, not a printed value.

8 molecules from ChEMBL document CHEMBL2146477, “Antimicrobial Activity of Adenine-Based Inhibitors of NAD(+)-Dependent DNA Ligase” (ACS Med Chem Lett, 2012) can be followed below.

The nature of experiment [1]: Inhibition of NAD-dependent LigA in Streptococcus pneumoniae SPN100 after 20 mins by FRET assay. The method in brief: (§1)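 LigA enzyme assay with NAD+ at a low multiple of its Km (around 1–10 μM). Percent inhibition was measured at 2-fold serial dilutions of compound, and IC50 was interpolated. The reported value is the geometric mean of at least 2 determinations.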

The test system of experiment [2] is Haemophilus influenzae. The experiment can be described thus: Antibacterial activity against Haemophilus influenzae HIN102 overexpressing LigA by NCCLS broth microdilution method. The class given is functional. The method in brief:
(§2)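 MIC measured on the LigA-overexpressing strain, in duplicate on different days. The reported MIC is the geometric mean of the two. The maximum test concentration was 64 μg/mL.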
(Broth dilution looks for growth in wells or tubes with falling amounts of substance.)

Experiment [3] has as its system Streptococcus pneumoniae. The experiment can be described thus: Antibacterial activity against Streptococcus pneumoniae SPN100 by NCCLS broth microdilution method. The class given is functional.
Experiment [4] can be described thus: Inhibition of NAD-dependent LigA in AcrABTolC deficient Haemophilus influenzae HIN101 after 20 mins by FRET assay. The method in brief: as §1
Experiment [5] concerns Haemophilus influenzae. The experiment is described as follows: Ratio of MIC for AcrABTolC deficient Haemophilus influenzae HIN101 to MIC for Haemophilus influenzae HIN102 overexpressing LigA. The class given is functional. In outline:
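MICs for parental HIN101 and isogenic LigA-overexpressing HIN102 were each run in duplicate on different days, up to 64 μg/mL, using geometric-mean values. A difference of at least 4-fold on both occasions was taken to mean the LigA mode of action in the parental strain.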

The subject of experiment [6] is Haemophilus influenzae. The experiment can be described thus: Antibacterial activity against AcrABTolC deficient Haemophilus influenzae HIN101 by NCCLS broth microdilution method. It counts as functional.
Experiment [7] concerns Streptococcus pneumoniae. The experiment can be described thus: Ratio of MIC for Streptococcus pneumoniae SPN102 to MIC for Streptococcus pneumoniae SPN100.
In experiment [8] the test system is Streptococcus pneumoniae. The experiment can be described thus: Antibacterial activity against Streptococcus pneumoniae SPN102 overexpressing LigA by NCCLS broth microdilution method. It counts as functional. The method in brief:
as §2

A word on the IC50: it is the point on the concentration scale where inhibition reaches its midpoint. A lower IC50 goes with greater potency. As for `Nc1nc(OC2CCC3CCCCC3C2)nc2c1ncn2C1CCCO1` (stereo not given), the IC50 in experiment [1] came to 0.06 µM; in experiment [4], 0.86 µM. Besides, the MIC was 8 mg/L (≈ 22.4 µM) against Haemophilus influenzae [2], 2 mg/L (≈ 5.6 µM) against Streptococcus pneumoniae [3] and 8 mg/L (≈ 22.4 µM) against Haemophilus influenzae [6]. In the experiment with Haemophilus influenzae [5], the Ratio was 16.
For `C[C@H]1O[C@@H](n2cnc3c(N)nc(OCC45CC6CC(CC(C6)C4)C5)nc32)[C@H](O)[C@@H]1O`, the IC50 in experiment [1] worked out at 0.2 µM; in experiment [4] it was 1.7 µM. For the same molecule, the MIC against Streptococcus pneumoniae [3] was 2 mg/L (≈ 4.81 µM); with Haemophilus influenzae [6] it was 32 mg/L (≈ 77 µM).
`C[C@H]1O[C@@H](n2cnc3c(N)nc(OC4CCCC4)nc32)[C@H](O)[C@@H]1CC1CCCCC1` yielded an IC50 in experiment [1] of 0.3 µM. Moreover, the MIC against Streptococcus pneumoniae [3] and in the experiment with Streptococcus pneumoniae [8] was 16 mg/L (≈ 38.5 µM) in each case. For the same molecule, the Ratio in the experiment on Streptococcus pneumoniae [7] is on record as 64.
In experiment [1], `Nc1nc(OC2CCC3CCCC3C2)nc2c1ncn2C1CCCO1` (stereo not given) gave an IC50 of 0.2 µM. Moreover, the values for the MIC in the experiment on Streptococcus pneumoniae [3] and against Streptococcus pneumoniae [8] were 4 mg/L (≈ 11.6 µM) and 32 mg/L (≈ 93.2 µM), respectively. In addition, the Ratio in the experiment on Streptococcus pneumoniae [7] was 64.
As for `C[C@H]1O[C@@H](n2cnc3c(N)nc(OC4CCC5CCCCC5C4)nc32)[C@H](O)[C@@H]1O` (stereo not given in full), the IC50 in experiment [1] was determined as 0.04 µM; in experiment [4] it was 0.26 µM. Also, the values for the MIC with Haemophilus influenzae [2], in the experiment on Streptococcus pneumoniae [3] and in the experiment on Haemophilus influenzae [6] were 32 mg/L (≈ 79.3 µM), 0.5 mg/L (≈ 1.24 µM) and 8 mg/L (≈ 19.8 µM), respectively. Also, in the experiment with Haemophilus influenzae [5], the Ratio was 16.
Consider `Nc1nc(OC2CCC3CCCCC3C2)nc2c1ncn2[C@@H]1O[C@H](CO)[C@@H](O)[C@H]1O` (stereo not given in full), for which the values for the IC50 in experiment [1] and in experiment [4] were 0.08 µM and 0.4 µM, respectively. The results for the MIC against Streptococcus pneumoniae [3] and in the experiment with Haemophilus influenzae [6] were 1 mg/L (≈ 2.38 µM) and 16 mg/L (≈ 38.1 µM), respectively.
With `C[C@H]1O[C@@H](n2cnc3c(N)nc(OC4CCCC4)nc32)[C@H](O)[C@@H]1Oc1ccccc1`, the IC50 amounted to 0.05 µM in experiment [1] and 1.3 µM in experiment [4]. Besides, the figures for the MIC in the experiment on Streptococcus pneumoniae [3] and in the experiment with Haemophilus influenzae [6] were 2 mg/L (≈ 4.86 µM) and 64 mg/L (≈ 156 µM), respectively.
Consider `Nc1nc(OC2CCCC2)nc2c1ncn2[C@@H]1O[C@H](CO)[C@@H](F)[C@H]1O`, for which the IC50 in experiment [1] was 0.1 µM; in experiment [4], 0.3 µM. In addition, the MIC in the experiment with Haemophilus influenzae [2] was more than 64 mg/L; with Streptococcus pneumoniae [3], 4 mg/L (≈ 11.3 µM); with Haemophilus influenzae [6] it was 8 mg/L (≈ 22.6 µM); in the experiment on Streptococcus pneumoniae [8], more than 64 mg/L. Moreover, the Ratio in the experiment on Haemophilus influenzae [5] was 16; in the experiment with Streptococcus pneumoniae [7], 64.
